The record followed here is ChEMBL document CHEMBL5678805, “Intermittent administration of MEK inhibitor GDC-0973 plus PI3K inhibitor GDC-0941 triggers robust apoptosis and tumor growth inhibition” (Cancer Res, 2012).

Assay [1] addresses Serine/threonine-protein kinase B-raf (Homo sapiens, UniProt P15056, V600E). The experiment in a line: Inhibition of B-RAF V600E (unknown origin).
Assay [2] concerns the target Calcium/calmodulin-dependent protein kinase type 1 (Homo sapiens, UniProt Q14012). The assay is described as follows: Inhibition of CaMK1 (unknown origin).
For assay [3], the target named is Dual specificity protein kinase CLK3 (Homo sapiens, UniProt P49761). The experiment in a line: Inhibition of CLK3 (unknown origin).
In the next assay the target is Ephrin type-A receptor 2 (Homo sapiens, UniProt P29317). The experiment in a line: Inhibition of EphA2 (unknown origin).
Assay [4] has as its target Mitogen-activated protein kinase 1 (Homo sapiens, UniProt P28482). The experiment in a line: Inhibition of ERK2 (unknown origin).
Assay [5] has as its target Serine/threonine-protein kinase Nek7 (Homo sapiens, UniProt Q8TDX7). The experiment in a line: Inhibition of NEK7 (unknown origin).
Assay [6] deals with Serine/threonine-protein kinase PAK 2 (Homo sapiens, UniProt Q13177). The experiment in a line: Inhibition of PAK2 (unknown origin).
Assay [7] deals with Rho-associated protein kinase 1 (Homo sapiens, UniProt Q13464). The experiment in a line: Inhibition of ROCK1 (unknown origin).
Assay [8] has as its target Serine/threonine-protein kinase Sgk1 (Homo sapiens, UniProt O00141). The experiment in a line: Inhibition of SGK (unknown origin).
The target in the next assay is Angiopoietin-1 receptor (Homo sapiens, UniProt Q02763). The assay is described as follows: Inhibition of Tie-2 (unknown origin).
Assay [9] concerns the target Testis-specific serine/threonine-protein kinase 1 (Homo sapiens, UniProt Q9BXA7). The experiment in a line: Inhibition of TSSK1 (unknown origin).
The test system of another assay is LoVo. The experiment in a line: Antitumor activity against human LoVo cells harboring KRAS G13D/CDKN2A P48L/FBXW7 R505C/MSH2/SMO G16_L17insLL/A324T/NF1 R1276Q/Y1607fs17/APC1114 mutant xenografted in mouse assessed as tumor growth inhibition at 10 mg/kg, po. It is filed as functional. To be noted: read-out: TGI. In a few lines: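 Single-agent dose ranging in human tumor xenograft mice at 2.5, 5 or 10 mg/kg oral. Tumor volume was measured by caliper as (L×W×W)/2. %TGI = 100×[1 − AUC(treatment/d)/AUC(vehicle/d)] from the fitted growth curve per dose group, relative to vehicle.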

In another assay the test system is 537-mel. The assay is described as follows: Antitumor activity against human 537-mel cells harboring PTEN null mutation xenografted in mouse assessed as tumor growth inhibition at 5 mg/kg, po. It is filed as functional. Conditions: read-out: TGI. In a few lines: (§1)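 Mice carrying human tumor xenografts dosed orally once daily for 21 consecutive days. Tumor volume measured by calipers as (L×W×W)/2. %TGI = 100×[1 − AUC(treatment/day)/AUC(vehicle/day)], using the area under the fitted growth curve relative to vehicle.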

The next assay deals with A2058. The experiment in a line: Antitumor activity against human A2058 cells harboring BRAF V600E/PTEN L112Q/V175/TP53 V274F mutant xenografted in mouse assessed as tumor growth inhibition at 5 mg/kg, po. Conditions: read-out: TGI. The class given is functional. Put shortly:
as §1

The test system of another assay is NCI-H520. The experiment in a line: Antitumor activity against human NCI-H520 cells harboring TP53 W146 and CDKN2A G G45 mutant xenografted in mouse assessed as tumor growth inhibition at 5 mg/kg, po. It is filed as functional. To be noted: read-out: TGI. Put shortly:
(§2)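 Human tumor xenografts in mice were dosed orally at the indicated mg/kg. Tumor volume was measured with calipers as (L×W×W)/2. %TGI = 100 × [1 − (AUC treatment/d)/(AUC vehicle/d)], using the area under the fitted tumor-growth curve per day for each dose group relative to vehicle.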

The next assay has as its system NCI-H69. The assay is described as follows: Antitumor activity against human NCI-H69 cells harboring RBI E748/PK3CA G106_R108/TP53 E171 mutant xenografted in mouse assessed as tumor growth inhibition at 10 mg/kg, po. To be noted: read-out: TGI. The class given is functional. In a few lines: as §2
Assay [10] can be described thus: Antitumor activity against human A375.X1 cells xenografted in mouse assessed as reduction in ERK phosphorylation at 10 mg/kg, po administered for 3 days and measured at 2 to 24 hrs by Western blot analysis. The class given is functional. Also on record: scale not given: the % may be the effect or the level left. Conditions: time 74-96 hrs. Put shortly: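 A375.X1 xenograft mice were dosed orally at 1, 3, 5 or 10 mg/kg once daily for 3 days. Tumors were collected 2, 8 and 24 h after the last dose, pulverized frozen and resolved by 4–12% SDS-PAGE. p-ERK1/2 and t-ERK1/2 were measured by Western blot and quantified by band intensity, relative to vehicle-treated mice (0 h).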

Assay [11] deals with NCI-H2122. The experiment in a line: Antitumor activity against human NCI-H2122 cells xenografted in mouse assessed as reduction in ERK phosphorylation at 1 to 10 mg/kg, po administered for 3 days and measured at 8 hrs by Western blot analysis. It is filed as functional. The arrangement: scale not given: the % may be the effect or the level left. To be noted: time 80 hrs. In a few lines:
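NCI-H2122 xenograft mice received 3 daily oral doses of 1, 3, 5 or 10 mg/kg. Tumors were collected 2, 8 and 24 h after the last dose, pulverized on dry ice and lysed. Lysates were run on 4–12% SDS-PAGE and transferred to nitrocellulose. p-ERK1/2 and t-ERK1/2 bands were quantified on an Odyssey imager and expressed relative to vehicle-treated mice (0 h).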

The test system of assay [12] is NCI-H2122. The assay is described as follows: Antiproliferative activity against human NCI-H2122 cells assessed as reduction in cell viability incubated for 96 hrs in presence of 4-(2-(1H-indazol-4-yl)-6-((4-(methylsulfonyl)piperazin-1-yl)methyl)thieno[3,2-d]pyrimidin-4-yl)morpholine. It is filed as functional, cell-based.
The test system of another assay is MeWo. The experiment in a line: Antiproliferative activity against human MeWo cells assessed reduction in cell viability incubated for 4 days in presence of 4-(2-(1H-indazol-4-yl)-6-((4-(methylsulfonyl)piperazin-1-yl)methyl)thieno[3,2-d]pyrimidin-4-yl)morpholine by celltiter-glo assay. It is filed as functional. Conditions: time 4 day. In a few lines:
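4-day CellTiter-Glo viability read-out on melanoma lines, cells exposed to increasing concentrations of each inhibitor alone and in combination.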

For assay [13], the system named is 888-mel. The assay is described as follows: Inhibition of PI3K/MEK signaling pathway in human 888-mel cells assessed as decrease in ERK phosphorylation by incubated for 24 hrs by Western blot analysis. It is filed as cell-based.
Assay [14] is described as follows: Antitumor activity against human A375.X1 cells xenografted in mouse assessed as tumor growth inhibition at 20 mg/kg, po administered every third day for 21 days in presence of 4-(2-(1H-indazol-4-yl)-6-((4-(methylsulfonyl)piperazin-1-yl)methyl)thieno[3,2-d]pyrimidin-4-yl)morpholine. It is filed as functional. To be noted: A375.X1, 504 h, time 21 day, read-out: TGI. In a few lines: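 Human tumor xenografts in mice. Drugs given orally, as single agents or combined with the PI3K inhibitor. Schedules were daily (QD) or every third day (Q3D) over 21 days. Tumor volume was measured by caliper as (L×W×W)/2. %TGI = 100×[1 − AUC(treatment/d)/AUC(vehicle/d)] from fitted growth curves, with group means. Tumor lysates were immunoblotted for pS6.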

Assay [15] concerns 888-mel. The assay is described as follows: Inhibition of AKT phosphorylation in human 888-mel cells preincubated with compound for 24 hrs followed by compound washout and measured after 2 hrs in presence of 4-(2-(1H-indazol-4-yl)-6-((4-(methylsulfonyl)piperazin-1-yl)methyl)thieno[3,2-d]pyrimidin-4-yl)morpholine by immunoblotting analysis. The class given is cell-based. In a few lines: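 The medium was then exchanged to remove compound. Lysates were prepared 2 and 24 h after washout and immunoblotted for cleaved PARP, p-AKT and p-ERK using HRP secondary antibody and ECL.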

Each structure is given as a SMILES string. The source made the active and inactive calls. The calls are words filed in the database; no cut-off is given here.

Chain of Angiopoietin-1 receptor (Q02763 whole entry): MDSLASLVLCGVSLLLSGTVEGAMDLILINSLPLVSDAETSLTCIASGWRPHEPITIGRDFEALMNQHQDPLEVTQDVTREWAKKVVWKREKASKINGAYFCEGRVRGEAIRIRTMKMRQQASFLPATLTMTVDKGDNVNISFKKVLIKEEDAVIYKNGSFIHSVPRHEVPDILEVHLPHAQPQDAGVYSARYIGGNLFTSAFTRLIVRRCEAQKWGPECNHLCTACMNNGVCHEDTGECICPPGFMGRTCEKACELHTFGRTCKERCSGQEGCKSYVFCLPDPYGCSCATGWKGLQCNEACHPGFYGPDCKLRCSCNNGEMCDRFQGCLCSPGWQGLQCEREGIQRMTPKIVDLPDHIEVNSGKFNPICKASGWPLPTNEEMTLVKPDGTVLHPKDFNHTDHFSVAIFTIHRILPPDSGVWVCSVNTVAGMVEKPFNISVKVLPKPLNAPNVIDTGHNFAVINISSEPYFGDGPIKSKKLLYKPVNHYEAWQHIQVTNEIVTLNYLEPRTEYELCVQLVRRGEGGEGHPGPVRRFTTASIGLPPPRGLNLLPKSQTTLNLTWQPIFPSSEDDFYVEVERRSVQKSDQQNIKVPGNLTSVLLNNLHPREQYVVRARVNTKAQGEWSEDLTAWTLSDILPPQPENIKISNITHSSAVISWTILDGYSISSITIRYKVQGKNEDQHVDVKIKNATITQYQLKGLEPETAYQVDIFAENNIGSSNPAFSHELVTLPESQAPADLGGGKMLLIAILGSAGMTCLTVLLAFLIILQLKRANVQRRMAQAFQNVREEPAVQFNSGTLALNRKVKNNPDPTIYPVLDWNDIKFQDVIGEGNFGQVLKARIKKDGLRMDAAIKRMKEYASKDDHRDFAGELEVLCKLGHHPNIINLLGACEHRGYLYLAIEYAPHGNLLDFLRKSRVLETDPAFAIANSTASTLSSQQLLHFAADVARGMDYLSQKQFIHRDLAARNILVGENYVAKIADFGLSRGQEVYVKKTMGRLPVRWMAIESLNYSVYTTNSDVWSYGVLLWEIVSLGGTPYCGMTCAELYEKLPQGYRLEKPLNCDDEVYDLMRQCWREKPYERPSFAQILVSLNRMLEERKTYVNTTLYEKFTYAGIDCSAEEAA
Chain of Calcium/calmodulin-dependent protein kinase type 1 (Q14012 whole entry): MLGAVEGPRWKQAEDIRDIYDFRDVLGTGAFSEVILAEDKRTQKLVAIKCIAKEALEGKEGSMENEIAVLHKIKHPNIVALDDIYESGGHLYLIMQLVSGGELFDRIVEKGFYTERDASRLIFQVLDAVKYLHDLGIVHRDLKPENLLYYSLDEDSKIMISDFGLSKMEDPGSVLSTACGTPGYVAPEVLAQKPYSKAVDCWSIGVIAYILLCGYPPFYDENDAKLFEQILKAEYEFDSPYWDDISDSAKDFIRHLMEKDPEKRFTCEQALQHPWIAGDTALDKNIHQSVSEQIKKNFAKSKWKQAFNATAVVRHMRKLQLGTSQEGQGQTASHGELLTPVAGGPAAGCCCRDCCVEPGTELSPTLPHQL
Chain of Mitogen-activated protein kinase 1 (P28482 whole entry): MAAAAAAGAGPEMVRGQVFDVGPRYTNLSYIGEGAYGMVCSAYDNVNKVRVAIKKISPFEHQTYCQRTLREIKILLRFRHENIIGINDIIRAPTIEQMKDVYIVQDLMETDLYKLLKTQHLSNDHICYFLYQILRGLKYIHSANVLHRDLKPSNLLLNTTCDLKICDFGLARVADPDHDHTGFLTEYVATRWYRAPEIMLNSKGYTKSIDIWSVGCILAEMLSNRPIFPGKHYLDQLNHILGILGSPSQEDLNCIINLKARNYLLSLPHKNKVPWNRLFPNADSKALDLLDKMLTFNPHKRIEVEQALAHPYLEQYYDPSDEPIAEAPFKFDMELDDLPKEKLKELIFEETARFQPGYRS
Chain of Dual specificity protein kinase CLK3 (P49761 whole entry): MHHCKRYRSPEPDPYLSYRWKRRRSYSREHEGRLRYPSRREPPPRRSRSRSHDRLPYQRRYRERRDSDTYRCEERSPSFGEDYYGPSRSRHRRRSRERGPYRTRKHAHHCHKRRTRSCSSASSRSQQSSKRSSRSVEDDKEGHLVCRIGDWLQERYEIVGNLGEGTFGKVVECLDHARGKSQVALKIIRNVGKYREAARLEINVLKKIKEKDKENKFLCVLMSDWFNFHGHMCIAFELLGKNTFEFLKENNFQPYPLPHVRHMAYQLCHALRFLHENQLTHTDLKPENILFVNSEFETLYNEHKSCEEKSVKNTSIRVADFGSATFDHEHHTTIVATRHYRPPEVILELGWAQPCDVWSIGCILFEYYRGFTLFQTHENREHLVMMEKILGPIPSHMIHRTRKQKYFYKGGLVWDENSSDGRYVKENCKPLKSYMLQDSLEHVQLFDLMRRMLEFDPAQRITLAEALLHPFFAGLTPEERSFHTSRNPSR
Chain of Serine/threonine-protein kinase Nek7 (Q8TDX7 whole entry): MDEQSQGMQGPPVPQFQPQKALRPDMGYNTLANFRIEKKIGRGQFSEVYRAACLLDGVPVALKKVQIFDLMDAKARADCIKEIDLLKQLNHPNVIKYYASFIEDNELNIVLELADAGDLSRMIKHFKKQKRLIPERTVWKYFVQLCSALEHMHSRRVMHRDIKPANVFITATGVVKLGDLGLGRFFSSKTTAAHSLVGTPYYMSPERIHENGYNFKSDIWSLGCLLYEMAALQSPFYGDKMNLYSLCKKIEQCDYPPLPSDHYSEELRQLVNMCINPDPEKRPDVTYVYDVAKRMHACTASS
Chain of Rho-associated protein kinase 1 (Q13464 whole entry): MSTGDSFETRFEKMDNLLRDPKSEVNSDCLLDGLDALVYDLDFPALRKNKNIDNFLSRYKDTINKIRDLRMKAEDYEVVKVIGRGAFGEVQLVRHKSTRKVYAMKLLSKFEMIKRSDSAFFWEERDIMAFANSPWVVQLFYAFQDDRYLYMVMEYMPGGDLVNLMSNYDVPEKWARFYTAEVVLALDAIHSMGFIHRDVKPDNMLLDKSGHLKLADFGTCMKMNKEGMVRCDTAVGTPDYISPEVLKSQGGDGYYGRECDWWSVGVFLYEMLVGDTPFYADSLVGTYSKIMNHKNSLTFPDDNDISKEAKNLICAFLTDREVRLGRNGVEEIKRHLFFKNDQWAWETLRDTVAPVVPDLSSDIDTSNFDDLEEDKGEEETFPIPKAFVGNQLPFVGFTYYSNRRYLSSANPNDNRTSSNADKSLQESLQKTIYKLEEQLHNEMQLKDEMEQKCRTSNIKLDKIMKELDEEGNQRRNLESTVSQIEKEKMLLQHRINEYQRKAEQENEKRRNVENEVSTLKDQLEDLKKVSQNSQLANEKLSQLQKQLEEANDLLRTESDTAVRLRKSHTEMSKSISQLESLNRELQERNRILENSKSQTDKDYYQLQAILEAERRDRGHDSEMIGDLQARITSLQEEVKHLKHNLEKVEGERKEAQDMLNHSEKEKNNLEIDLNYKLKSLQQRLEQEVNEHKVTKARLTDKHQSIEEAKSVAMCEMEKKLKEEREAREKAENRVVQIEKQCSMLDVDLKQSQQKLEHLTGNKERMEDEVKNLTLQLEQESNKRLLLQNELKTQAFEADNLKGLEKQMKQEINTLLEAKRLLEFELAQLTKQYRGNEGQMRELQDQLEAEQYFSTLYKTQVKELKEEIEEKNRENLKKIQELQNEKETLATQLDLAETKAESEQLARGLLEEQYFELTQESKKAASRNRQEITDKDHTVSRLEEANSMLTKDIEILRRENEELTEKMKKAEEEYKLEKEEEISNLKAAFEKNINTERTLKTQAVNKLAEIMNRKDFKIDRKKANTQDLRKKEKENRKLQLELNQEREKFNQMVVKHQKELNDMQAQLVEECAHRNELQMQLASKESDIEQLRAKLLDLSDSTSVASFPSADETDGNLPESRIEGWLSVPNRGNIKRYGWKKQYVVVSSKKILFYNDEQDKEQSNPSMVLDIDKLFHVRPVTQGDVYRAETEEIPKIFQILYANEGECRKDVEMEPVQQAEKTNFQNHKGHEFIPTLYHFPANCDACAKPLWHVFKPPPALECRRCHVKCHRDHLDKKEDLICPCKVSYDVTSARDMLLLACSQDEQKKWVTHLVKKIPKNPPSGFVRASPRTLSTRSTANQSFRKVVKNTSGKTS
Chain of Serine/threonine-protein kinase Sgk1 (O00141 whole entry): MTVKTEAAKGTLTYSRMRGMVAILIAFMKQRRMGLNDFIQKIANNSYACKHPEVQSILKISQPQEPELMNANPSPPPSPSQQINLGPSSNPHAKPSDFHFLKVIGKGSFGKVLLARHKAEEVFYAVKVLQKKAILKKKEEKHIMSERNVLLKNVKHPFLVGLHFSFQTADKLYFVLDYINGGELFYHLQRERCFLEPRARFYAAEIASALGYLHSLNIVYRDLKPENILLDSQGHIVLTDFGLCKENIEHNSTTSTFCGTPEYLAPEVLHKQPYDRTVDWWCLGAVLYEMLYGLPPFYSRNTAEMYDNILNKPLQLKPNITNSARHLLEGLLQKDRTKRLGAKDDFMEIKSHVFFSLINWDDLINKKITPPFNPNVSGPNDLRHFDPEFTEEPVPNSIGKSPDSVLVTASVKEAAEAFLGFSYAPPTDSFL
Chain of Serine/threonine-protein kinase PAK 2 (Q13177 whole entry): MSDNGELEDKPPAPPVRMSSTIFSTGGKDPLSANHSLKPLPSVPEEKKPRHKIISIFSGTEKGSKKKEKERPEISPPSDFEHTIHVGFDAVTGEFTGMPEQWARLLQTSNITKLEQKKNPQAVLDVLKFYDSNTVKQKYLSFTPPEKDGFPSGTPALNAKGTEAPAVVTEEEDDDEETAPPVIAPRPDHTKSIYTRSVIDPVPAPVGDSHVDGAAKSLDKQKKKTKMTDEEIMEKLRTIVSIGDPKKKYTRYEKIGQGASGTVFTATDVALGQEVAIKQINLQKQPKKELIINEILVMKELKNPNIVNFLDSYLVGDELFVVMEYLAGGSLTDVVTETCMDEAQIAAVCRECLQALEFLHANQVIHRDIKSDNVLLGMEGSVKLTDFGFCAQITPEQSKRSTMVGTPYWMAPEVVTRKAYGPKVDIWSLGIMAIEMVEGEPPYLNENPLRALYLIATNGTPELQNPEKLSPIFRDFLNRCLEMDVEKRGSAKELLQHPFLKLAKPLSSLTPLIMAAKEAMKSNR

Consider `O=C(c1ccc(F)c(F)c1Nc1ccc(I)cc1F)N1CC(O)([C@@H]2CCCCN2)C1` [COBIMETINIB], for which the IC50 (in assay [1]; in assay [2]; in [3]; against Ephrin type-A receptor 2; in assay [4]; in assay [5]) was > 10 µM in each case. Further, the IC50 (in assay [6]; in [7]; in assay [8]; against Angiopoietin-1 receptor; in assay [9]) was > 10 µM each time. For the same compound, the inhibition in vivo at 10 mg/kg in the assay with LoVo came to 98%; with NCI-H69 it was 38%. Further, the inhibition in vivo at 5 mg/kg with 537-mel came out at 94%; with A2058, 12.7%; in the assay with NCI-H520 it was 26%. Besides, the figures for the Activity (in assay [10]; in the assay with NCI-H2122 [11]; in the assay with MeWo) were 75%, 83% and 60%, respectively. Further, in the assay on NCI-H2122 [12], the result was inactive. The inhibition entry in the assay with 888-mel [13] and with 888-mel [15] was “Active” throughout. Further, in assay [14], the inhibition in vivo at 20 mg/kg turned out to be 118%.
